ChEMBL document CHEMBL1649110, “Pharmacodynamics of minocycline against Staphylococcus aureus in an in vitro pharmacokinetic model” (Antimicrob Agents Chemother, 2008)
In brackets after ≈: the same amount, converted by molar mass. Activity calls are given as the source filed them. The rule behind the calls is not given here.

Experiments:
Staphylococcus aureus [1] = experiment: Bactericidal activity against Staphylococcus aureus infected in in vitro hollow-fiber PK model at 200 mg administered every 24 hrs; assay type: functional, organism-based
Staphylococcus aureus [2] = experiment: Bactericidal activity against Staphylococcus aureus infected in in vitro hollow-fiber PK model at 400 mg administered every 24 hrs; assay type: functional, organism-based
Staphylococcus aureus [3] = experiment: Bactericidal activity against Staphylococcus aureus infected in in vitro hollow-fiber PK model at 200 mg administered every 12 hrs; assay type: functional, organism-based
Staphylococcus aureus [4] = experiment: Bactericidal activity against Staphylococcus aureus assessed as viable bacterial count at 2 times MIC; assay type: functional
Staphylococcus aureus [5] = experiment: Bactericidal activity against Staphylococcus aureus assessed as viable bacterial count at 4 times MIC; assay type: functional
Staphylococcus aureus [6] = experiment: Bactericidal activity against Staphylococcus aureus infected in in vitro hollow-fiber PK model at 100 mg administered every 12 hrs; assay type: functional, organism-based
Staphylococcus aureus [7] = experiment: Bactericidal activity against Staphylococcus aureus assessed as log reduction in bacterial count; assay type: functional
Staphylococcus aureus [8] = experiment: Ratio of AUC to MIC in methicillin-resistant Staphylococcus aureus infected in in vitro hollow-fiber PK model at 100 mg administered every 12 hrs; assay type: functional
Staphylococcus aureus [9] = experiment: Antibacterial activity against Staphylococcus aureus SMH 31236 infected in in vitro hollow-fiber model assessed as log reduction in viable bacterial count at 100 mg administered every 12 hrs measured after 24 hrs; assay type: functional
Outline: (§1)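 Hollow-fiber model at 37°C in 25% Mueller-Hinton broth with a peripheral-compartment inoculum of 10^6 CFU/ml. […] Samples were taken at 0–24 h and counted on nutrient agar (detection limit 2.0 x 10^2 CFU/ml). Run in triplicate.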

Staphylococcus aureus [10] = experiment: Antibacterial activity against Staphylococcus aureus SMH 31236 infected in in vitro hollow-fiber model assessed as log reduction in viable bacterial count at 100 mg after 12 hrs; assay type: functional; outline: as §1
Staphylococcus aureus [11] = experiment: AUBKC (24 hrs) in methicillin-resistant Staphylococcus aureus SMH 32024 infected in in vitro hollow-fiber PK model at 100 mg administered every 12 hrs; assay type: functional
Outline: (§2)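 Peripheral compartment inoculated to 10^6 CFU/ml. Samples at 0–24 h were spiral-plated on nutrient agar (detection limit 2.0 x 10^2 CFU/ml). Area under the bacterial kill curve was taken over 0–24 h. Triplicate runs.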

Staphylococcus aureus [12] = experiment: AUBKC (24 hrs) in […] Staphylococcus aureus SMH 26910 infected in in vitro hollow-fiber PK model at 100 mg administered every 12 hrs; assay type: functional; outline: as §2
Staphylococcus aureus [13] = experiment: Antibacterial activity against methicillin-resistant Staphylococcus aureus SMH 32985 infected in in vitro hollow-fiber model assessed as log reduction in viable bacterial count at 100 mg after 12 hrs; assay type: functional
Staphylococcus aureus [14] = experiment: Ratio of AUC to MIC in methicillin-resistant Staphylococcus aureus infected in in vitro hollow-fiber PK model at 100 mg after 24 hrs; assay type: functional
Staphylococcus aureus [15] = experiment: Antibacterial activity against Staphylococcus aureus SMH 26910 infected in in vitro hollow-fiber model assessed as log reduction in viable bacterial count at 100 mg administered every 12 hrs measured after 24 hrs; assay type: functional; outline: as §1
Staphylococcus aureus [16] = experiment: Bactericidal activity against methicillin-resistant Staphylococcus aureus infected in rabbit at 6 mg/kg of body weight administered every 8 hrs measured after 72 hrs; assay type: functional
Staphylococcus aureus [17] = experiment: Antibacterial activity against Staphylococcus aureus SMH 26910 after 24 hrs by Etest; assay type: functional; conditions: SMH 26910, 24 h
[18] = Tmax in simulated human serum in in vitro hollow-fiber PK model at 100 mg administered every 12 hrs; assay type: ADME, cell-free; conditions: in vitro hollow-fiber PK model simulating human serum
Outline: (§3)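 Samples were taken at 0, 1, 2, 3, 4, 5, 6, 12 and 24 h. Concentrations were measured by bioassay on Penassay seed agar with Bacillus subtilis as indicator. Triplicate runs.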

Staphylococcus aureus [19] = experiment: AUBKC (24 hrs) in methicillin-resistant Staphylococcus aureus SMH 31236 infected in in vitro hollow-fiber PK model at 100 mg administered every 12 hrs; assay type: functional; outline: as §2
Staphylococcus aureus [20] = experiment: Bactericidal activity against Staphylococcus aureus assessed as reduction log reduction in viable bacterial count at 0.5 to 1 times MIC; assay type: functional
[21] = Cmax in simulated human serum in in vitro hollow-fiber PK model at 100 mg administered every 12 hrs; assay type: ADME, organism-based; design: dose 100 mg; conditions: in vitro hollow-fiber PK model simulating human serum; outline: as §3
Staphylococcus aureus [22] = experiment: Antibacterial activity against methicillin-resistant Staphylococcus aureus SMH 32985 infected in in vitro hollow-fiber model assessed as log reduction in viable bacterial count at 100 mg administered every 12 hrs measured after 24 hrs; assay type: functional
Outline: (§4)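 Hollow-fiber model at 37°C, 25% Mueller-Hinton broth, 10^6 CFU/ml inoculum in the peripheral compartment. […] Viable counts on nutrient agar (detection limit 2.0 x 10^2 CFU/ml). Read-out is log change in count at 24 h versus start. Triplicate.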

Staphylococcus aureus [23] = experiment: Antibacterial activity against Staphylococcus aureus SMH 31236 after 24 hrs by Etest; assay type: functional; conditions: SMH 31236, 24 h
Staphylococcus aureus [24] = experiment: Antibacterial activity against methicillin-resistant Staphylococcus aureus SMH 32024 after 24 hrs by Etest; assay type: functional; conditions: SMH 32024, 24 h
[25] = Half life in human serum; assay type: ADME, cell-free
[26] = Half life in simulated human serum in in vitro hollow-fiber PK model at 100 mg administered every 12 hrs; assay type: ADME, cell-free; conditions: in vitro hollow-fiber PK model simulating human serum; outline: as §3
Staphylococcus aureus [27] = experiment: AUBKC (24 hrs) in methicillin-resistant Staphylococcus aureus SMH 32985 infected in in vitro hollow-fiber PK model at 100 mg administered every 12 hrs; assay type: functional; outline: as §2
Staphylococcus aureus [28] = experiment: Antibacterial activity against Staphylococcus aureus SMH 26910 infected in in vitro hollow-fiber model assessed as log reduction in viable bacterial count at 100 mg after 12 hrs; assay type: functional; outline: as §1
Staphylococcus aureus [29] = experiment: Antibacterial activity against methicillin-resistant Staphylococcus aureus SMH 32024 infected in in vitro hollow-fiber model assessed as log reduction in viable bacterial count at 100 mg administered every 12 hrs measured after 24 hrs; assay type: functional; outline: as §4
[30] = T>MIC in Staphylococcus aureus infected rabbit; assay type: functional
Staphylococcus aureus [31] = experiment: Antibacterial activity against methicillin-resistant Staphylococcus aureus SMH 32024 infected in in vitro hollow-fiber model assessed as log reduction in viable bacterial count at 100 mg after 12 hrs; assay type: functional
Staphylococcus aureus [32] = experiment: Antibacterial activity against methicillin-resistant Staphylococcus aureus SMH 32985 after 24 hrs by Etest; assay type: functional; conditions: SMH 32985, 24 h
Staphylococcus aureus [33] = experiment: Ratio of AUC to MIC in methicillin-resistant Staphylococcus aureus infected in in vitro hollow-fiber PK model at 100 mg after 12 hrs; assay type: functional
Staphylococcus aureus [34] = experiment: Ratio of AUC to MIC in methicillin-resistant Staphylococcus aureus infected in in vitro hollow-fiber PK model at 100 mg after 8 hrs; assay type: functional
[35] = Cmax in simulated human serum in in vitro hollow-fiber PK model at 600 mg administered every 24 hrs by HPLC; assay type: ADME, organism-based; design: dose 600 mg; conditions: in vitro hollow-fiber PK model simulating human serum
[36] = Tmax in simulated human serum in in vitro hollow-fiber PK model at 600 mg administered every 24 hrs; assay type: ADME, cell-free; conditions: in vitro hollow-fiber PK model simulating human serum
Staphylococcus aureus [37] = experiment: Antibacterial activity against Staphylococcus aureus in murine thigh infection model; assay type: functional; conditions: Thigh muscle
[38] = T>MIC in Staphylococcus aureus infected neutropenic mouse thigh infection model; assay type: functional, Thigh muscle
[39] = Cmax in simulated human serum in in vitro hollow-fiber PK model at 1 g administered every 12 hrs by fluorescence polarization immunoassay method; assay type: ADME, organism-based; design: dose 1 g; conditions: in vitro hollow-fiber PK model simulating human serum
Outline: (§5)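 Free vancomycin 1 g q12h simulated in a hollow-fiber model at 37°C with 25% Mueller-Hinton broth. […] Dosed into the dosing chamber at 0 and 12 h. Samples were taken at 0, 1, 2, 3, 4, 5, 6, 12 and 24 h, and concentrations measured by fluorescence polarization immunoassay. Triplicate experiments.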

Staphylococcus aureus [40] = experiment: Bactericidal activity against methicillin-resistant Staphylococcus aureus infected in rabbit at 50 mg/kg of body weight administered every 8 hrs measured after 72 hrs; assay type: functional
[41] = Half life in simulated human serum in in vitro hollow-fiber PK model at 1 g administered every 12 hrs; assay type: ADME, cell-free; conditions: in vitro hollow-fiber PK model simulating human serum; outline: as §5
[42] = Tmax in simulated human serum in in vitro hollow-fiber PK model at 1 g administered every 12 hrs; assay type: ADME, cell-free; conditions: in vitro hollow-fiber PK model simulating human serum; outline: as §5

C[C@H]1c2cccc(O)c2C(=O)C2=C(O)[C@]3(O)C(=O)C(C(N)=O)=C(O)[C@@H](N(C)C)[C@@H]3[C@@H](O)[C@@H]21.O [DOXYCYCLINE]
Activity (Staphylococcus aureus [1]): Active | Activity (Staphylococcus aureus [2]): Active | Activity (Staphylococcus aureus [3]): Active | fold change (FC) (Staphylococcus aureus [4]): 0.5 | fold change (FC) (Staphylococcus aureus [5]): 0.5 | Activity (Staphylococcus aureus [6]): Active | Activity (Staphylococcus aureus [7]): Active

CN(C)c1ccc(O)c2c1C[C@H]1C[C@H]3[C@H](N(C)C)C(O)=C(C(N)=O)C(=O)[C@@]3(O)C(O)=C1C2=O [MINOCYCLINE]
RatioAUC/MIC (Staphylococcus aureus [8]): 200 | FC (Staphylococcus aureus [9]): 0.1 | FC (Staphylococcus aureus [10]): 1.6 | fold change (FC) (Staphylococcus aureus [11]): 77.2 | fold change (FC) (Staphylococcus aureus [12]): 77.6 | FC (Staphylococcus aureus [13]): 0.5 | RatioAUC/MIC (Staphylococcus aureus [14]): 1.6 | FC (Staphylococcus aureus [15]): 1.4 | log10 CFU/g (Staphylococcus aureus [16]): 5.3 log10 CFU/g | MIC (Staphylococcus aureus [17]): 0.06 µg/mL (≈ 0.131 µM) | Tmax [18]: 2.3 h | fold change (FC) (Staphylococcus aureus [19]): 98.4 | FC (Staphylococcus aureus [20]): 1.5 | Cmax [21]: 600 ng/mL | FC (Staphylococcus aureus [22]): 0.8 | MIC (Staphylococcus aureus [23]): 0.75 µg/mL (≈ 1.64 µM) | MIC (Staphylococcus aureus [24]): 0.19 µg/mL (≈ 0.415 µM) | half-life [25]: 12 h | half-life [26]: 12 h | fold change (FC) (Staphylococcus aureus [27]): 79.7 | FC (Staphylococcus aureus [28]): 1.9 | FC (Staphylococcus aureus [29]): 0.2 | fT>MIC [30]: 100% | Log reduction in bacterial count (Staphylococcus aureus [7]): 1.5 | FC (Staphylococcus aureus [31]): 0.8 | MIC (Staphylococcus aureus [32]): 0.04 µg/mL (≈ 0.0874 µM) | RatioAUC/MIC (Staphylococcus aureus [33]): 2.1 | RatioAUC/MIC (Staphylococcus aureus [34]): 1.7

CO[C@H]1/C=C/O[C@@]2(C)Oc3c(C)c(O)c4c(O)c(c(/C=N/N5CCN(C)CC5)c(O)c4c3C2=O)NC(=O)/C(C)=C\C=C\[C@H](C)[C@H](O)[C@@H](C)[C@@H](O)[C@@H](C)[C@H](OC(C)=O)[C@@H]1C [RIFAMPIN]
Cmax [35]: 2000 ng/mL | Tmax [36]: 1.2 h

CN(C)c1cc(NC(=O)CNC(C)(C)C)c(O)c2c1C[C@H]1C[C@H]3[C@H](N(C)C)C(O)=C(C(N)=O)C(=O)[C@@]3(O)C(O)=C1C2=O [TIGECYCLINE]
MIC (Staphylococcus aureus [37]): 0.125 µg/mL (≈ 0.213 µM) | Activity (Staphylococcus aureus [7]): Active | Log reduction in bacterial count (Staphylococcus aureus [7]): 2 | fT>MIC [38]: >50%

CN[C@H](CC(C)C)C(=O)N[C@H]1C(=O)N[C@@H](CC(N)=O)C(=O)N[C@H]2C(=O)N[C@H]3C(=O)N[C@H](C(=O)N[C@H](C(=O)O)c4cc(O)cc(O)c4-c4cc3ccc4O)[C@H](O)c3ccc(c(Cl)c3)Oc3cc2cc(c3O[C@@H]2O[C@H](CO)[C@@H](O)[C@H](O)[C@H]2O[C@H]2C[C@](C)(N)[C@H](O)[C@H](C)O2)Oc2ccc(cc2Cl)[C@H]1O [VANCOMYCIN]
MIC (Staphylococcus aureus [17]): 1.5 µg/mL (≈ 1.04 µM) | Cmax [39]: 15000 ng/mL | log10 CFU/g (Staphylococcus aureus [40]): 4.8 log10 CFU/g | half-life [41]: 6 h | MIC (Staphylococcus aureus [24]): 1.5 µg/mL (≈ 1.04 µM) | MIC (Staphylococcus aureus [32]): 1.5 µg/mL (≈ 1.04 µM) | Tmax [42]: 1 h
